Laboratory results published in ChEMBL document CHEMBL3352149, “Promiscuity and selectivity in covalent enzyme inhibition: a systematic study of electrophilic fragments” (J Med Chem, 2014).
The source made the active and inactive calls. The rule behind the calls is not given here.

Key:
[1] = tested on: Escherichia coli; assay: Inhibition of wild-type Escherichia coli MurC compound preincubated for 10 mins before substrate addition at 25 uM measured after 15 mins by LC-MS method
How it was run: (§1)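 E. coli wild-type enzyme (4 nM) was preincubated with 25 μM compound for 10 min at 37 °C. Enzymatically generated nucleotide-sugar substrate (~200 μM) plus ATP (~200 μM), or NADPH 200 μM for MurB, was added for 10 min. Reactions were started with amino-acid cosubstrate (MurC–F) or EP-UNAG (MurB), run 15 min at 37 °C, and quenched with formic acid. Product was measured by negative-ESI LC-MS EIC peak area. MgCl2: MurC 10, MurD/E 2, MurF 5 mM; MurB had 5 mM KCl. All in 50 mM NH4HCO3, 0.07% BSA, 1% DMSO; triplicate.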

[2] = tested on: Escherichia coli; assay: Inhibition of wild-type Escherichia coli MurA compound preincubated for 10 mins before substrate addition at 25 uM measured after 15 mins by LC-MS method
[3] = tested on: HeLa; assay: Cytotoxicity against human HeLa cells assessed as reduction in cell viability after 24 hrs by CellTiter-Blue assay; type: cell-based
How it was run: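 HeLa cells seeded in triplicate at 5×10^3 cells/well and grown 24 h at 37 °C/5% CO2. Compounds at varying concentrations were added as a 2x stock in phenol-red-free DMEM with FBS, penicillin/streptomycin, sodium pyruvate and L-glutamine, then left 24 h. Medium was replaced with CellTiter-Blue medium for 3 h. A570/A610 was read after background subtraction, as % of untreated controls; EC50 derived.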

[4] = tested on: Escherichia coli; assay: Inhibition of Escherichia coli MetAP at 25 uM after 20 mins by HPLC analysis
How it was run: (§2)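 Endpoint assay. Enzyme (50 nM) was preincubated with 25 μM compound for 20 min at 37 °C in 50 mM Tris pH 7.5, 100 mM NaCl, 100 μM CoCl2, 0.075% BSA. MGMM substrate (400 μM) was then added for 15 min (human MetAP-1) or 20 min (E. coli MetAP). Reactions were stopped with TFA. GMM product was quantified by RP-HPLC, UV 214 nm. Triplicate.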

[5] = tested on: Escherichia coli; assay: Inhibition of wild-type Escherichia coli MurF compound preincubated for 10 mins before substrate addition at 25 uM measured after 15 mins by LC-MS method; how it was run: as §1
[6] = target: Genome polyprotein (West Nile virus) (UniProt P06935); assay: Inhibition of West Nile virus NS2B-NS3 protease at 50 uM
[7] = target: Prothrombin (Bos taurus) (UniProt P00735); assay: Inhibition of Bovine thrombin using Boc-Val-Pro-Arg-AMC as substrate compound preincubated at 25 uM for 15 mins by fluorescence assay
How it was run: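 Bovine thrombin (final 10 nM) was preincubated 15 min with 25 μM compound in 50 mM Tris-HCl pH 7.5, 150 mM NaCl, 0.05% Tween 20. The reaction was started with Boc-Val-Pro-Arg-AMC (50 μM final). Fluorescence (ex 355/em 460 nm) was monitored continuously for 10 min; activity taken as slope (RFU/s). Triplicate.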

[8] = tested on: Escherichia coli; assay: Inhibition of wild-type Escherichia coli MurE compound preincubated for 10 mins before substrate addition at 25 uM measured after 15 mins by LC-MS method; how it was run: as §1
[9] = tested on: Escherichia coli; assay: Inhibition of wild-type Escherichia coli MurD compound preincubated for 10 mins before substrate addition at 25 uM measured after 15 mins by LC-MS method; how it was run: as §1
[10] = target: Genome polyprotein (dengue virus type 2) (UniProt P12823); assay: Inhibition of Dengue virus serotype 2 NS2B-NS3 protease at 50 uM
[11] = tested on: Escherichia coli; assay: Induction of covalent MurE enzyme adduct formation preincubated with UNAG substrate for 10 mins compound treated at 300 uM after 1 hr by ESI-MS analysis
[12] = target: Methionine aminopeptidase 1 (Homo sapiens) (UniProt P53582); assay: Inhibition of human MetAP at 25 uM after 20 mins by HPLC analysis; how it was run: as §2
[13] = tested on: Escherichia coli; assay: Inhibition of wild-type Escherichia coli MurB compound preincubated for 10 mins before substrate addition at 25 uM measured after 15 mins by LC-MS method; how it was run: as §1
[14] = GSH reactivity of the compound assessed as half life by RP-HPLC analysis
[15] = GSH reactivity of the compound assessed as adducts formation by RP-HPLC analysis
How it was run: (§3)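 Fresh aqueous glutathione (10 mM solution) was added to 50 mM Tris-maleate buffer, pH 7.5. The reaction was started with compound from 10 mM DMSO stock (final 250 μM). Mixtures were followed by reversed-phase HPLC on an ODS column with a gradient to 100% B; rate constants are given in l·mol⁻¹·s⁻¹.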

[16] = GSH reactivity of the compound assessed as adducts formation meaured over 3 hrs by RP-HPLC analysis; how it was run: as §3
[17] = tested on: Escherichia coli; assay: Induction of covalent MetAP enzyme adduct formation at 300 uM after 1 hr by ESI-MS analysis
How it was run: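 E. coli MetAP (25 μM) was incubated with 300 μM compound for 60 min at 37 °C in 50 mM NH4HCO3, pH 7.9, with 200 μM CoCl2. Untreated enzyme served as control. Samples were spin-desalted on Sephadex G-25 and analysed by flow-injection ESI-MS in positive mode (isocratic water/acetonitrile 95/5 with 0.1% formic acid), looking for covalent adducts.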

[18] = tested on: Escherichia coli; assay: Induction of covalent MurA enzyme adduct formation preincubated with UNAG substrate for 10 mins compound treated at 300 uM after 1 hr by ESI-MS analysis
How it was run: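 E. coli MurA (25 μM) preincubated with UNAG 300 μM for 10 min at 37 °C, then test compound added at 300 μM. Incubation ran 60 min at 37 °C in 50 mM NH₄HCO₃, pH 7.9. Samples were spin-desalted on Sephadex G-25, then analysed by flow-injection positive-mode ESI-MS for enzyme adducts. Untreated enzyme served as control.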

Sequence of Genome polyprotein (West Nile virus) (P06935 whole entry): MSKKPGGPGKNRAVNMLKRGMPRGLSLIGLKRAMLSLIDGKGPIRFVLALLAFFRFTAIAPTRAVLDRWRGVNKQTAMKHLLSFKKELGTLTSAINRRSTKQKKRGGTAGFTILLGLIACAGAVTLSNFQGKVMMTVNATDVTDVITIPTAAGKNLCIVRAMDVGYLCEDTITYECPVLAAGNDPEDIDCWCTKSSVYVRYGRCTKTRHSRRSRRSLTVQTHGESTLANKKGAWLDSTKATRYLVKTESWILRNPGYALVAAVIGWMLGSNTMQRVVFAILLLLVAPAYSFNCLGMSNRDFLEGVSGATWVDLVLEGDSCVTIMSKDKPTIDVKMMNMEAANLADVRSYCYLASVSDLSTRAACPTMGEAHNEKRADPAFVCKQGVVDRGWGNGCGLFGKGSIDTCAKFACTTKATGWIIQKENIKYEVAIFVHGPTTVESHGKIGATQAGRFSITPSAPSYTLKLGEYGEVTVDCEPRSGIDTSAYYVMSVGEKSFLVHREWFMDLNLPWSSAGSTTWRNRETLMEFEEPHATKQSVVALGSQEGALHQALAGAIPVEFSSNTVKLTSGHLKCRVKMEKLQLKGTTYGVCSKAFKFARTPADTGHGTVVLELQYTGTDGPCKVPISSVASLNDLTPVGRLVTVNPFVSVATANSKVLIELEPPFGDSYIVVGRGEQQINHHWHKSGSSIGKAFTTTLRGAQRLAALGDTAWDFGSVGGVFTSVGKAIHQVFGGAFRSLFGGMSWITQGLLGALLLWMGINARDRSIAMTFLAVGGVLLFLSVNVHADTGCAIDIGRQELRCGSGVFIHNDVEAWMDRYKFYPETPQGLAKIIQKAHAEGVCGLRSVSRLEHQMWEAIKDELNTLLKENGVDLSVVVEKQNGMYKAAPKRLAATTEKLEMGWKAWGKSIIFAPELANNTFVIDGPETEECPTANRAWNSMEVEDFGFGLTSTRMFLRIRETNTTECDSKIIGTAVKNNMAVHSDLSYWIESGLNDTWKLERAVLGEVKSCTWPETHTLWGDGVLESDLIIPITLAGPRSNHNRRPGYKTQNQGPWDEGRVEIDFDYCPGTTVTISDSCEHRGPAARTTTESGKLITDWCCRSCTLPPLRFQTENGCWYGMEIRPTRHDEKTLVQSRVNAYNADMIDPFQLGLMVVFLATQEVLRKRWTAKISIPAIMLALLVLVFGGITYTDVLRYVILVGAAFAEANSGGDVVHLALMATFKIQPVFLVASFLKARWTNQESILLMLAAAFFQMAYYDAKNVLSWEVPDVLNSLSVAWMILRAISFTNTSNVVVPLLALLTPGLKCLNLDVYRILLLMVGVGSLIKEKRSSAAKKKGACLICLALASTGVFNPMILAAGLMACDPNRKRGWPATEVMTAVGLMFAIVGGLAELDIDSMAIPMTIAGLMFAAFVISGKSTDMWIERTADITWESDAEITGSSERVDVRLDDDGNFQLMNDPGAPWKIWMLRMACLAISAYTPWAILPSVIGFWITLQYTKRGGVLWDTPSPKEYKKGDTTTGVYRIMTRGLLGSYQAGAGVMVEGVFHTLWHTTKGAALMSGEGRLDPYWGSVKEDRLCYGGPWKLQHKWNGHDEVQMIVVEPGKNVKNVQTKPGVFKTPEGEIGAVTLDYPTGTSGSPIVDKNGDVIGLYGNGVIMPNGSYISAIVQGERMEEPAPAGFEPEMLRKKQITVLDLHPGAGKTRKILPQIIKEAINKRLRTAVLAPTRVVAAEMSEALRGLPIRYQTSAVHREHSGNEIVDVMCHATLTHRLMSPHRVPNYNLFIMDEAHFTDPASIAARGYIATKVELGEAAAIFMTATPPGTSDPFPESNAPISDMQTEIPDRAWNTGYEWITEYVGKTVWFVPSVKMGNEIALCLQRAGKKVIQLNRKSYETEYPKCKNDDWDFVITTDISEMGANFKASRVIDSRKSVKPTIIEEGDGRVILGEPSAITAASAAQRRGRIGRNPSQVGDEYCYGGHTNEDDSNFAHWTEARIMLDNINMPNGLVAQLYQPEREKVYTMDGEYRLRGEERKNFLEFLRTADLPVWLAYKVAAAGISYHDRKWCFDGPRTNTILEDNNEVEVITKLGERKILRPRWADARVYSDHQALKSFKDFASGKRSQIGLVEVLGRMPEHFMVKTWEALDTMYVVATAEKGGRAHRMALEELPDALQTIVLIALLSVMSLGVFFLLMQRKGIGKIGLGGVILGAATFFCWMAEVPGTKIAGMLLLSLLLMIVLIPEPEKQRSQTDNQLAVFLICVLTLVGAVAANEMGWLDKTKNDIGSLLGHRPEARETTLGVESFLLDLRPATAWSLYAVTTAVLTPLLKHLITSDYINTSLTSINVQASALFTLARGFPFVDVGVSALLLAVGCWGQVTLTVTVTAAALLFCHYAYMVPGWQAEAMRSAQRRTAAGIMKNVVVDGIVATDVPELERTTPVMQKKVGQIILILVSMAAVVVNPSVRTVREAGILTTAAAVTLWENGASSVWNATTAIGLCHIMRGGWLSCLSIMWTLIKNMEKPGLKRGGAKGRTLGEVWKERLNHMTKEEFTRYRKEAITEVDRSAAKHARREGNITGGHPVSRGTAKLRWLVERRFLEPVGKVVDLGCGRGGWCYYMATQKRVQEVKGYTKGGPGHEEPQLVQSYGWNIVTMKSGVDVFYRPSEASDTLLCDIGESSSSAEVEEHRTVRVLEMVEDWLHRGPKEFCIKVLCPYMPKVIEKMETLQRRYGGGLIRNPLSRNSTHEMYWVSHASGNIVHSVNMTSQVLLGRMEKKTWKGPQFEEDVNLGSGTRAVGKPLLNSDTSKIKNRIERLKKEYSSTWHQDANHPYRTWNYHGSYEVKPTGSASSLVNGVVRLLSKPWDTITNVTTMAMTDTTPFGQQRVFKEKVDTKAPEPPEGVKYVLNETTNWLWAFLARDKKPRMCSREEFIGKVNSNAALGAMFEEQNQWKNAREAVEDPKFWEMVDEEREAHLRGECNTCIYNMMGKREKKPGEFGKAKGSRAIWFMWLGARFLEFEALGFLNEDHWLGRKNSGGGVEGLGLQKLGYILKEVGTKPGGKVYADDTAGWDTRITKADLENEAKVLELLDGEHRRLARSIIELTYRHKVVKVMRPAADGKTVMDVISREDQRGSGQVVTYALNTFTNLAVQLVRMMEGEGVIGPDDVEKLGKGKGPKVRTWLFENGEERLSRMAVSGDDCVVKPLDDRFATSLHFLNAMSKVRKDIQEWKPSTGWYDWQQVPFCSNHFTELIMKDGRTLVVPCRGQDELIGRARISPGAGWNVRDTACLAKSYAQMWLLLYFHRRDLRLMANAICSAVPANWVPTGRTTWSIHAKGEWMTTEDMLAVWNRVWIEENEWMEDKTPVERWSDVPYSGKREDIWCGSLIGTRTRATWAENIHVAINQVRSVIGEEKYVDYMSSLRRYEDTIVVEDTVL

inhibition [1] | inhibition [2] | inhibition [4] | inhibition [5] | inhibition [6] | inhibition [7] | inhibition [8] | inhibition [9] | inhibition [10] | Activity [11] | inhibition [12] | inhibition [13] | Activity [17] | Activity [18] | Compound | EC50 [3] | T1/2 [14] | Activity [15] | Activity [16]
< 15% | < 15% | < 15% | < 15% | < 15% | < 15% | 29% | < 15% | < 15% | < 0.1 L/mol/s | < 15% | < 15% | – | – | CCCCNC(=O)C[S+](C)C | > 100 µM | – | – | –
< 15% | < 15% | < 15% | < 15% | < 15% | < 15% | 16% | 15% | < 15% | – | < 15% | < 15% | – | – | O=C(NC1CCCC1)C1CC(Br)=NO1 (stereo not drawn) | – | > 200 h | < 0.1 L/mol/s | –
< 15% | < 15% | < 15% | < 15% | < 15% | < 15% | < 15% | < 15% | < 15% | – | < 15% | < 15% | – | – | C=CC(=O)NC(CCCC)C(=O)OC (stereo not drawn) | – | – | < 0.1 L/mol/s | < 5%
< 15% | < 15% | < 15% | 21% | < 15% | < 15% | 23% | < 15% | < 15% | – | < 15% | < 15% | – | – | O=C(Nc1ccc(F)cc1)C1CC(Br)=NO1 (stereo not drawn) | – | > 200 h | < 0.1 L/mol/s | –
< 15% | < 15% | < 15% | < 15% | < 15% | < 15% | 32% | < 15% | < 15% | < 0.1 L/mol/s | < 15% | < 15% | < 0.1 L/mol/s | inactive | C[S+](C)CC(=O)Nc1ccccc1 | > 100 µM | – | – | –
< 15% | < 15% | < 15% | < 15% | < 15% | < 15% | < 15% | < 15% | < 15% | – | < 15% | < 15% | – | – | C=CC(=O)Nc1ccc([N+](=O)[O-])cc1 | – | – | < 0.1 L/mol/s | < 5%
< 15% | < 15% | < 15% | < 15% | < 15% | < 15% | < 15% | < 15% | < 15% | – | 20% | < 15% | – | – | C=CC(=O)NCCCC | > 100 µM | – | < 0.1 L/mol/s | < 5%
< 15% | < 15% | < 15% | < 15% | < 15% | < 15% | 27% | < 15% | < 15% | – | < 15% | < 15% | – | – | CCCCNC(=O)C1CC(Br)=NO1 (stereo not drawn) | > 100 µM | > 200 h | < 0.1 L/mol/s | –
